Usually Ki stands for a dissociation constant, usually derived from enzyme kinetics or from competition with a known ligand. One may read the IC50 as the midpoint of a concentration-inhibition curve. High values mean weaker potency in that assay, low ones greater potency in that assay.

The target in test [1] is Sodium-dependent serotonin transporter (Rattus norvegicus, UniProt P31652). The test can be described thus: Displacement of [3H]paroxetine from Serotonin transporter of rat frontal cortex membrane. Type of test: tissue-based. In outline:
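Rat frontal cortex membranes (50 mg original wet weight) with 0.4 nM [3H]paroxetine. Nonspecific binding defined with 10 μM fluoxetine. Displacement curves used 7-10 unlabeled-analog concentrations. Ki came from the Cheng-Prusoff equation. Mean ± SEM of at least three experiments, each in triplicate.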

The target in test [2] is Norepinephrine transporter (Rattus norvegicus, UniProt Q9WTR4). Kind of test: Displacement of [3H]-nisoxatine from Norepinephrine transporter of rat forebrain membrane. Type of test: tissue-based, Brain.
Test [3] concerns the target Monoamine transporters; serotonin & dopamine (Rattus norvegicus) (UniProt P31652+P23977). Kind of test: Relative affinity for dopamine and Serotonin transporters. Type of test: protein assay. In outline:
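Ratio of DAT IC50 ([125I]RTI-55, rat striatum) to SERT Ki ([3H]paroxetine, rat frontal cortex), each from displacement curves of 7-10 concentrations. Triplicate runs, at least three experiments.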

Test [4] has as its target Sodium-dependent dopamine transporter (Rattus norvegicus, UniProt P23977). The test can be described thus: Displacement of [125I]RTI-55 from dopamine transporter of rat brain membranes. Type of test: cell membranes, Membrane. In outline:
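Rat striatal membranes (0.5 mg original wet weight) with 10 pM [125I]RTI-55. Nonspecific binding defined with a 1 μM tropane analog. Displacement curves used 7-10 unlabeled-analog concentrations. IC50 was reported because binding is multiphasic. Mean ± SEM of at least three experiments, each in triplicate.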

Molecules are shown by their SMILES.

Sequence of Sodium-dependent serotonin transporter (P31652 whole entry): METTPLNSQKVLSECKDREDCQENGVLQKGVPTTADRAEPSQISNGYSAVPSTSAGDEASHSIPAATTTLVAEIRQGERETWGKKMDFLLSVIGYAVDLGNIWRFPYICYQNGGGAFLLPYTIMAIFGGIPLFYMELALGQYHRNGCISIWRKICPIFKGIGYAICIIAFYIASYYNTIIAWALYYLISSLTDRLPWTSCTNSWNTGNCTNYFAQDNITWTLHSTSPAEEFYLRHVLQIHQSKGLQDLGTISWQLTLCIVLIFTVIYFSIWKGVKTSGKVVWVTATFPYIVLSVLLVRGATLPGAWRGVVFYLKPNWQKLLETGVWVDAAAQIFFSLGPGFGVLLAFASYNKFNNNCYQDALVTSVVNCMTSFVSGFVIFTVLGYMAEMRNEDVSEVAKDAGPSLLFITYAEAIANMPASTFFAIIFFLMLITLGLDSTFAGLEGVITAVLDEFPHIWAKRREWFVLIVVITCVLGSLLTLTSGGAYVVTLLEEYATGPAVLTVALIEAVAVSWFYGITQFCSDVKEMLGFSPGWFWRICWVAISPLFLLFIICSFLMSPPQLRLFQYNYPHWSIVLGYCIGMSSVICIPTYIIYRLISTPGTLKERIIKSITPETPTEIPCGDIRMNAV
Sequence of Monoamine transporters; serotonin & dopamine (Rattus norvegicus) (P23977 whole entry, looked up): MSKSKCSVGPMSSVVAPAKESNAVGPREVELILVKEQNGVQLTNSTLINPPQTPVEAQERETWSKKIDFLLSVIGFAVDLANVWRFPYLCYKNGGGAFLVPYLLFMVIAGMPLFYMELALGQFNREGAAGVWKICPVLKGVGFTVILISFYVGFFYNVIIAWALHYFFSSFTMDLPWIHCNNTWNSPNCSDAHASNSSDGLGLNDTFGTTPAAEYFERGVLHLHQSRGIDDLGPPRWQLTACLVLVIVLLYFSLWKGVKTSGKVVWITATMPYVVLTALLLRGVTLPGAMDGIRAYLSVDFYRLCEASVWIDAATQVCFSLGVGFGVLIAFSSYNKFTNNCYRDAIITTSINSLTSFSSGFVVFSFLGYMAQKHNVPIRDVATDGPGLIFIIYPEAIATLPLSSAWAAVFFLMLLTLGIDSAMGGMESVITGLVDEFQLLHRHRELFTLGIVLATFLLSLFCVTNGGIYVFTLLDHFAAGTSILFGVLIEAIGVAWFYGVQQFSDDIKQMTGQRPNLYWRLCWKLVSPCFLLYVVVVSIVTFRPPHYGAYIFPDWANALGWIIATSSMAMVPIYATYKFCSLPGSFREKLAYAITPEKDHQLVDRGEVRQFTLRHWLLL
Sequence of Monoamine transporters; serotonin & dopamine (Rattus norvegicus) (P31652 whole entry, looked up): as the sequence (P31652 whole entry) above
Sequence of Sodium-dependent dopamine transporter (P23977 whole entry): as the sequence (P23977 whole entry, looked up) above
Sequence of Norepinephrine transporter (Q9WTR4 whole entry): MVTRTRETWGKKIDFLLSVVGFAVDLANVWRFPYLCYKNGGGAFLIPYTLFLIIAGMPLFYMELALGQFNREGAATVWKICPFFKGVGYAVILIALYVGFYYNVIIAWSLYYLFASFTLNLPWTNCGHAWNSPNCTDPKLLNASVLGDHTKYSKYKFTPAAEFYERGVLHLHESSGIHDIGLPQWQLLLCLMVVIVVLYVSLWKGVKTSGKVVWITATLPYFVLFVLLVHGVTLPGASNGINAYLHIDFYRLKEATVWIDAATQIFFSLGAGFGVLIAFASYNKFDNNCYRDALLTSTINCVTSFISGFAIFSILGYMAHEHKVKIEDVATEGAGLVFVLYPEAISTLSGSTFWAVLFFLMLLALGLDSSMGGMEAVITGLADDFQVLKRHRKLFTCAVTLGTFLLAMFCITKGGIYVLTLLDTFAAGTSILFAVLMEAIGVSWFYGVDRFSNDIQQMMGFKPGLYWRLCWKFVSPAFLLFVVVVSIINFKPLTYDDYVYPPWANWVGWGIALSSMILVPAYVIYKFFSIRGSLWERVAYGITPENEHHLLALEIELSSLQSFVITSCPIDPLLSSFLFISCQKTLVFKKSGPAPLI

`C=C(C)c1ccc(C2CC3CCC(C2C(=O)CC)N3C)cc1` (configuration not stated): the figures for the Ki in test [1] and in test [2] were 0.82 nM and 794 nM, respectively. Besides, the Ratio in test [3] came to 8.8. For the same compound, the IC50 in test [4] worked out at 7.2 nM.

`CCC(=O)C1C(c2ccc(C)cc2)CC2CCC1N2C` (configuration not stated): the Ki in test [2] came out at 160 nM. In test [3], the Ratio stood at 0.063.

Turning to `CCC(=O)C1C2CCC(CC1c1ccc(C)cc1)N2` (configuration not stated), the values for the Ki in test [1] and in test [2] were 19 nM and 5.5 nM, respectively. Further, the Ratio in test [3] is 0.25. In addition, the IC50 in test [4] came to 4.7 nM.

As to `C=C(C)c1ccc(C2CC3CCC(N3)C2C(=O)CC)cc1` (configuration not stated), the inhibition constant (Ki) in test [1] turned out to be 0.11 nM; in test [2] it was 94 nM. Besides, the Ratio in test [3] was determined as 150. This compound also returned an IC50 in test [4] of 16 nM.

`C=Cc1ccc(C2CC3CCC(N3)C2C(=O)CC)cc1` (configuration not stated): the Ki is 0.32 nM in test [1] and 10.9 nM in test [2]. In test [3], the Ratio is 4.7. In test [4], this compound registered an IC50 of 1.5 nM.

Turning to `CCC(=O)C1C(c2ccc(C(CC)CC)cc2)CC2CCC1N2C` (configuration not stated), the Ki in test [1] is 540 nM; in test [2] it was over 10000 nM. Also, the Ratio in test [3] amounted to 0.5. The IC50 in test [4] turned out to be 270 nM.

`CCC(=O)C1C2CCC(CC1c1ccc(C(C)C)cc1)N2` (configuration not stated): the results for the Ki in test [1] and in test [2] were 5.3 nM and 150 nM, respectively. Further, the Ratio in test [3] was 72. For the same compound, the concentration for half-maximal inhibition (IC50) in test [4] was 540 nM.

In the case of `CCC(=O)C1C2CCC(CC1c1ccc3ccccc3c1)N2` (configuration not stated), the Ki in test [1] came out at 0.22 nM; in test [2], 440 nM. In test [4], the concentration for half-maximal inhibition (IC50) came to 36 nM.

The compound `CCC(=O)C1C(c2ccc3ccccc3c2)CC2CCC1N2C` (configuration not stated) gave a Ki in test [2] of 2.9 nM. In addition, the Ratio in test [3] amounted to 0.31.

Consider `CCC(=O)C1C2CCC(CC1c1ccc(C3CCCCC3)cc1)N2` (configuration not stated), for which the Ki in test [1] came to 85 nM; in test [2], 4300 nM. For the same compound, in test [3], the Ratio came to 5.8. In addition, in test [4], the IC50 amounted to 490 nM.

Turning to `CCC(=O)C1C(c2ccc(C3CCCCC3)cc2)CC2CCC1N2C` (configuration not stated), the figures for the Ki in test [1] and in test [2] were 97 nM and over 10000 nM, respectively. Further, in test [3], the Ratio came to 3.3. The concentration for half-maximal inhibition (IC50) in test [4] came out at 320 nM.

Take `C=Cc1ccc(C2CC3CCC(C2C(=O)CC)N3C)cc1` (configuration not stated): the Ki in test [1] was 3.2 nM; in test [2] it was 78 nM. Moreover, in test [3], the Ratio is 0.28. This compound returned an IC50 in test [4] of 0.9 nM.

Consider `CCC(=O)C1C2CCC(CC1c1ccc(C(CC)CC)cc1)N2` (configuration not stated), for which the Ki in test [1] worked out at 150 nM; in test [2], 5100 nM. The Ratio in test [3] was found to be 1.27. This compound also came in with an IC50 in test [4] of 190 nM.

(Values after ChEMBL document CHEMBL1129355, “Synthesis of 3 beta-aryl-8-azabicyclo[3.2.1]octanes with high binding affinities and selectivities for the serotonin transporter site” (J Med Chem, 1996).)
